Data reported in paper PMC3621710 (Bioconjugate chemistry, 2009).
Square brackets hold non-standard residues; d marks the D form. Ends that are not written are not given here.

Tests used:
[1] = molecular target: MC1 receptor (B16/F1 melanoma cells) (Mus musculus, UniProt Q01727); conditions: read-out: MC1 receptor binding affinity; cited from earlier work
B16/F1 melanoma cells = test: Clonogenic cytotoxicity; type: cell-based, murine; conditions: 0.1 μM peptide, 3 h incubation at 37 °C, colonies over 6 days
Summary of the method: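 B16/F1 cells seeded at 200 cells/well and held overnight at 37 °C. After a wash with RPMI 1640, cells were exposed for 3 h at 37 °C to 0.1 μM test peptide in medium; controls received medium only. After two PBS washes, colonies grew for 6 days with medium changed every other day. Cells were fixed in methanol:glacial acetic acid (3:1) and hematoxylin-stained; colonies >50 cells scored as survivors. Survival normalized to untreated (100%); unpaired Student's t-test.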

Sequence of MC1 receptor (B16/F1 melanoma cells) (Q01727 whole entry): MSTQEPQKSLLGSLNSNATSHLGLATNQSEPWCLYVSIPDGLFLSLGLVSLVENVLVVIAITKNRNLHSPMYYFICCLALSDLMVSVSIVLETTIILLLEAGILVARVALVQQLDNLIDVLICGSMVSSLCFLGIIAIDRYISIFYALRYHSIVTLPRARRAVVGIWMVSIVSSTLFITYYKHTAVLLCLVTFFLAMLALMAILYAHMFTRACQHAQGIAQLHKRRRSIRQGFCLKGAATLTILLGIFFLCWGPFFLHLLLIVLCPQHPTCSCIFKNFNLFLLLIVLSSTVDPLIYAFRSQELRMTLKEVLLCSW

Substance	IC50 [1] [nM]	decrease in clonogenic survival compared to untreated group (B16/F1 melanoma cells) [%]
[Cys^3,4,10, D-Phe^7, Arg^11]α-MSH3-13 (CCEH[dF]RWCRPV; not fully specified (C-terminus); ends and bridges not checked) [(Arg^11)CCMSH]	1.7	
[Cys^3,4,10, D-Phe^7, Arg^11]α-MSH3-13 [(Arg^11)CCMSH]		11
